Folding enthalpy and Tm data for 38 sequences are collected here from the array DNA melting data of Ke et al. (doi:10.1101/2024.01.08.574731).

Data set [1] is described as follows: folding enthalpy; higher = less favourable; fluorescence melt of hairpins on a sequencing array, two-state fit. The settings on record: sodium 0.088 M. Put shortly:
(§1)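 Melting temperature and folding enthalpy were obtained by bootstrapped two-state fitting. Fits used Cy3 fluorescence of library hairpins with annealed Cy3 and quencher oligos on a sequenced MiSeq flow cell, imaged in 50 mM Na-HEPES pH 8.0, 25 mM NaCl in 2.5 °C steps up to 60 °C and normalised to pre-quench Cy3 and control constructs. Four replicates were combined by inverse-variance weighting, and fitted temperatures were raised by 9.35 °C to match UV melts.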

Data set [2] is described as follows: melting temperature; fluorescence melt of hairpins on a sequencing array, two-state fit, raised by 9.35 °C to match UV melts. The settings on record: sodium 0.088 M. Put shortly: as §1

Consider GTTTGCGGAAACGCGAAC (((.(((....))).))), for which the folding enthalpy in data set [1] was -35.7 kcal/mol. For the same sequence, in data set [2], the Tm is 56.9 °C.

On to GTTTGCGGAAACGTAAAC ((((.((....)).)))), for which the folding enthalpy in data set [1] was -32.3 kcal/mol. Also, in data set [2], the Tm was determined as 48.6 °C.

Consider GTTTGGAAACAAAC (((((....))))), for which the folding enthalpy in data set [1] is -24.5 kcal/mol. Also, the Tm in data set [2] is 45.6 °C.

Consider GTTTGGCCGAAAGGCAAC (((..(((....)))))), for which the folding enthalpy in data set [1] is -11.5 kcal/mol. Besides, the Tm in data set [2] turned out to be 37.7 °C.

On to GTTTGGGAAACCAAAC ((((((....)))))), for which the folding enthalpy in data set [1] is -39.5 kcal/mol. Further, the Tm in data set [2] amounted to 53.2 °C.

As to GTTTGGGGAAACCCGAAC (((.(((....))).))), the folding enthalpy in data set [1] was -36.5 kcal/mol. Moreover, in data set [2], the Tm worked out at 49.3 °C.

GTTTGTGAAAACAAAC ((((((....)))))): the folding enthalpy in data set [1] is -37.6 kcal/mol. In data set [2], the Tm stood at 53.7 °C.

Take GTTTGTGGAAACACAAGC (.(((((....))))).): in data set [1], the folding enthalpy was -23.1 kcal/mol. In addition, the Tm in data set [2] worked out at 45.1 °C.

As to GTTTGTGGAAACACGAAC (((.(((....))).))), in data set [1], the folding enthalpy is -36 kcal/mol. In data set [2], the Tm is 49 °C.

For GTTTTACCGAAAGGTAAC (((..(((....)))))), the folding enthalpy in data set [1] was -12.3 kcal/mol. In data set [2], the Tm was 33.6 °C.

GTTTTACGAAAGTAGAAC (((.(((....))).))): the folding enthalpy in data set [1] was -29.2 kcal/mol. Further, in data set [2], the Tm is 41.2 °C.

Regarding GTTTTAGGAAACTAAGAC ((.((((....)))).)), in data set [1], the folding enthalpy was -15.7 kcal/mol. In addition, the Tm in data set [2] worked out at 29 °C.

Turning to GTTTTCCGAAAGGATAAC (((.(((....))).))), the folding enthalpy in data set [1] was -28.4 kcal/mol. The Tm in data set [2] amounted to 44.9 °C.

Turning to GTTTTCGGAAACGGAAAC ((((.((....)).)))), the folding enthalpy in data set [1] was -27.1 kcal/mol. Further, the Tm in data set [2] was 47.1 °C.

For GTTTTGACGAAAGTCAAC (((..(((....)))))), the folding enthalpy in data set [1] is -11.5 kcal/mol. Also, in data set [2], the Tm stood at 34.6 °C.

GTTTTGCGAAAGCAGAAC (((.(((....))).))): the folding enthalpy in data set [1] is -29.9 kcal/mol. In addition, the Tm in data set [2] was 51.4 °C.

In the case of GTTTTGGGAAACCAGAAC (((.(((....))).))), the folding enthalpy in data set [1] was -26.9 kcal/mol. Also, the Tm in data set [2] is 38.1 °C.

For the sequence GTTTTTGGAAACGAAAAC (((((.(....).))))), the folding enthalpy in data set [1] is -31.3 kcal/mol. The Tm in data set [2] amounted to 40.4 °C.

Consider TACCCGAAAGGGTA (((((....))))), for which, in data set [1], the folding enthalpy was -14.4 kcal/mol. The Tm in data set [2] is 66.1 °C.

Take TAGACGAAAGTCTA (((((....))))): in data set [1], the folding enthalpy was -15.3 kcal/mol. Moreover, the Tm in data set [2] is 50.9 °C.

Consider TAGAGGAAACTCTA (((((....))))), for which the folding enthalpy in data set [1] was -8.94 kcal/mol. Moreover, the Tm in data set [2] is 32.1 °C.

In the case of TATACGAAAGTATA (((((....))))), in data set [1], the folding enthalpy was -14.9 kcal/mol. Besides, the Tm in data set [2] amounted to 42.1 °C.

Regarding TATCGGAAACGATA (((((....))))), in data set [1], the folding enthalpy was -17.8 kcal/mol. Also, in data set [2], the Tm turned out to be 43 °C.

For TATGGGAAACCATA (((((....))))), in data set [1], the folding enthalpy was -14.9 kcal/mol. Also, in data set [2], the Tm was found to be 37.2 °C.

Consider TCACAGAAATGTGA (((((....))))), for which the folding enthalpy in data set [1] was -14.6 kcal/mol. In addition, the Tm in data set [2] turned out to be 39.8 °C.

TCAGTGAAAACTGA (((((....))))): the folding enthalpy in data set [1] is -16.9 kcal/mol. Moreover, the Tm in data set [2] came to 42.6 °C.

Turning to TCATCGAAAGATGA (((((....))))), in data set [1], the folding enthalpy was -22.9 kcal/mol. Further, the Tm in data set [2] came to 49.7 °C.

Regarding TCATGGAAACATGA (((((....))))), in data set [1], the folding enthalpy is -24.5 kcal/mol. For the same sequence, in data set [2], the Tm is 39.8 °C.

In the case of TCCAGGAAACTGGA (((((....))))), the folding enthalpy in data set [1] is -22.8 kcal/mol. Besides, in data set [2], the Tm turned out to be 46 °C.

Regarding TCCTGGAAACAGGA (((((....))))), in data set [1], the folding enthalpy is -18.4 kcal/mol. Further, in data set [2], the Tm was 45.5 °C.

In the case of TCGTGGAAACACGA (((((....))))), in data set [1], the folding enthalpy was -18.3 kcal/mol. Further, the Tm in data set [2] worked out at 53.7 °C.

Regarding TCGTTGAAAAACGA (((((....))))), the folding enthalpy in data set [1] is -20.3 kcal/mol. For the same sequence, in data set [2], the Tm came out at 44.7 °C.

As to TCTCAGAAATGAGA (((((....))))), the folding enthalpy in data set [1] is -12.2 kcal/mol. Besides, the Tm in data set [2] was 31.1 °C.

In the case of TCTGAGAAATCAGA (((((....))))), in data set [1], the folding enthalpy was -11.1 kcal/mol. For the same sequence, in data set [2], the Tm came out at 33.4 °C.

Take TGAGTGAAAACTCA (((((....))))): the folding enthalpy in data set [1] was -18.3 kcal/mol. In addition, the Tm in data set [2] was 42.4 °C.

In the case of TGCGTGAAAACGCA (((((....))))), the folding enthalpy in data set [1] was -18.1 kcal/mol. Also, the Tm in data set [2] is 66.2 °C.

As for TGTCAGAAATGACA (((((....))))), the folding enthalpy in data set [1] was -17.6 kcal/mol. The Tm in data set [2] turned out to be 40.2 °C.

TGTCTGAAAAGACA (((((....))))): the folding enthalpy in data set [1] is -20.4 kcal/mol. Further, the Tm in data set [2] was 47.2 °C.
